This is a sample that favours compounds with a hit; in the whole collection about 2.8% have one here.
NPY-Y1 antag: antagonists of human neuropeptide Y receptor Y1; P25929; hit rate 1% among 200,000; HEK293-CNG Y1 cells, membrane potential fluorescence; NPY at EC95, then isoproterenol; inhibition, % at 3.6 µM; AID 1040;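 active means inhibition above the campaign mean inhibition of all tested compounds plus 3 SD, cut at about 20% in these data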;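 further: 0% = DMSO wells given NPY plus isoproterenol and 100% = isoproterenol alone without NPY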
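material = HEK293 cells with Y1 receptor plus CNG channel | also added = NPY 25 nM then isoproterenol 1 µM plus Ro 20-1724 25 µM | schedule = dye 3 h, compound 60 min room temperature, stimulation 45 min | measured by = membrane potential fluorescence | benchmarks = high control isoproterenol alone, low control NPY with isoproterenol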
NPY-Y1 PAM-ag: potentiates or activates human NPY-Y1 receptor; NPY-Y1 expressing cells, potentiator/agonist activation; activation, % at 3.6 µM; hit rate 0.37% among 220,000; AID 1304; in the data active means activation above about 33%, passing the limit was not always enough;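 further: cells stimulated with NPY at EC10 then isoproterenol at EC100; 0% = low agonist plus stimulus and 100% = saturating agonist plus stimulus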
NPY2 pot ag: potentiators or agonists of human neuropeptide Y receptor Y2. P49146. activation, % at 3.6 µM. cells expressing NPY-Y2, potentiator/agonist read-out. AID 1359. hit rate 0.45% among 220,000; in the data active means activation above about 27%;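 further: cells stimulated with NPY near EC25 plus isoproterenol at EC100; 0% = vehicle plus submaximal agonist and 100% = vehicle plus saturating agonist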
Rad51 HR inh: Rad51 (human) homologous recombination inhibition; hRad51 DNA strand exchange, fluorescence dequenching; inhibition, % at 10 µM; hit rate 0.085% among 200,000;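 active means inhibition above 40% at the single screening dose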;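 further: 0% = DMSO control wells and 100% = blanks with heterologous ssDNA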
Target sequence (Q06609 whole entry, looked up): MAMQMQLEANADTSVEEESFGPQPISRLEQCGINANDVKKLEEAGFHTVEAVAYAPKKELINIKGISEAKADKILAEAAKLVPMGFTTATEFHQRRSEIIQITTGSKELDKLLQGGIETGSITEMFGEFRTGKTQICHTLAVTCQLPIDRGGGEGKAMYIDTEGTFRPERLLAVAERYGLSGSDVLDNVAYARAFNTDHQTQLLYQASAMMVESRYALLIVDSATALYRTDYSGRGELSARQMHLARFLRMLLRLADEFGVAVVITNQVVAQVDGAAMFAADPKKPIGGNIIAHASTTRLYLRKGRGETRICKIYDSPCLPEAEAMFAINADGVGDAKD
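Material: Human Rad51 nucleoprotein filaments preassembled on unlabelled ssDNA | Also added: Labelled 47-mer dsDNA for strand exchange | Dosing: Single dose, 10 µM final compound | Schedule: 30-min compound preincubation and 15-min exchange, both room temperature | Technique: Fluorescence dequenching at 485/520 nm | Measure: Percent inhibition relative to plate controls and blanks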
Measles CPE: protection of cells from measles virus; Measles virus-infected cells, CPE protection, absorbance; protection (pct of control), % at 4 µM; hit rate 1.5% among 140,000; in the data active means protection mostly above about 24%, no sharp cut-off; inactive means mostly below about 26%
NPY Y2 blocker: antagonists of human neuropeptide Y receptor Y2; P49146; NPY-Y2 expressing cells, antagonist mode; inhibition, % at 2.7 µM; hit rate 0.99% among 140,000; AID 793; in the data active means inhibition above about 17%;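 further: 0% = vehicle with agonist challenge and 100% = reference antagonist with challenge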
Active calls of the source: *; . = no result shown.

SMILES | NPY-Y1 antag | NPY-Y1 PAM-ag | NPY2 pot ag | Rad51 HR inh | Measles CPE | NPY Y2 blocker
c1cc2c(cc1Oc1nc(N3CCOCC3)nc(N3CCOCC3)n1)OCO2 | -5 | -8 | 4 | 1 | 0 | 1
CN1CCN(c2ccccc2NC(=O)c2sc3ccccc3c2Cl)CC1 | 9 | -11 | -11 | 7 | . | .
CCC(=O)c1ccc(OCc2ccc(C(=O)c3ccccc3)cc2)cc1 | -3 | -13 | -8 | -16 | . | .
O=C(Cc1cccc(C(F)(F)F)c1)NCC(c1ccco1)N1CCCCC1 (centres undefined) | 2 | -1 | 7 | -1 | . | .
Cc1cc(Oc2ccc(N)cn2)cc(C)c1Cl | . | 16 | -1 | -57 | . | .
Cc1ccc(OCc2nnc(SCC(=O)O)n2N)cc1 | 4 | -12 | 1 | -2 | 40* | 0
CN(C)CCn1c2ccccc2c2nc3ccc([N+](=O)[O-])cc3cc21 | . | 8 | 1 | . | . | .
c1ccc(N2CCN(c3ncnc4c3oc3ccccc34)CC2)cc1 | 23* | -14 | -24 | . | 3 | 22*
Cn1c(C23CC4CC(CC(C4)C2)C3)n[nH]c1=S | -9 | 25 | -2 | -26 | 11 | 0
CCOC(=O)c1c[nH]c2c(C(F)(F)F)cccc2c1=O | -3 | 14 | -3 | 4 | . | .
Cc1cccc(NC(=O)c2cc(N3CCOCC3)nc3ccccc23)c1 | 16 | -69 | -14 | -6 | 4 | 4
COc1ccc(NC(=O)c2cc(S(=O)(=O)N(Cc3ccccc3)c3ccccc3)ccc2Cl)cn1 | 2 | -15 | 0 | -9 | 39* | 2
O=C(COC(=O)/C=C/c1ccc2c(c1)OCO2)Nc1ccccc1 | 10 | -17 | -22 | -2 | . | .
CCOc1ccccc1C(=O)Nc1nccs1 | -14 | 2 | -2 | 134* | 3 | 3
COC(=O)c1ccc(Cl)c(NC(=O)CN2CCN(Cc3ccccc3)CC2)c1 | 2 | -29 | -20 | 4 | 36* | 0
Cc1cccc(-c2nc(C#N)c(NC3CCCCC3)o2)c1 | 8 | -9 | -6 | -1 | 43* | 4
CCN(CC1COc2ccccc2O1)C(=S)Nc1ccccc1 (centres undefined) | -2 | 46* | -4 | . | 2 | 6
COc1ccccc1N=c1oc2cc(O)ccc2cc1C(=O)NCC1CCCO1 (centres undefined) | 24* | -19 | 0 | -8 | 25 | 21*
CCCCNC(=O)CSc1nc2cc3c(cc2c(=O)n1CCC(=O)NCCc1ccc(OC)c(OC)c1)OCO3 | 3 | -2 | 3 | 3 | . | .
COc1cc(C)c(Br)cc1S(=O)(=O)N1CCCC1 | -2 | -10 | -2 | -2 | 30* | 2
Cc1nn(C)cc1CN1CCCC(C(=O)c2ccc(-c3ccccc3)cc2)C1 (centres undefined) | 6 | -25 | -6 | 19 | . | .
CN(/C(=N/S(=O)(=O)c1cccs1)c1ccccc1)c1ccccc1 | 0 | 15 | 10 | 2 | 29* | 3
O=C(CSc1cnc2ccccc2n1)c1ccc(F)cc1 | 8 | -9 | -8 | 0 | 7 | 7
COC(=O)c1c(NC(=O)CN2CCN(Cc3ccc4c(c3)OCO4)CC2)sc(C)c1C | 48* | -95 | -51 | -16 | 9 | 38*
CCN(CC)c1ccc(NC(=O)CCCOc2cccc(C)c2)cc1 | 9 | -1 | -6 | 41* | . | .
SMILES | NPY-Y1 antag | NPY-Y1 PAM-ag | NPY2 pot ag | Rad51 HR inh | Measles CPE | NPY Y2 blocker
Cc1cccc2c1NC(=O)C2(c1ccc(O)cc1)c1ccc(O)cc1 | 116* | -39 | -14 | 3 | 2 | 114*
Cc1cc(N(CCO)CCO)ccc1C(c1ccc(N(CCO)CCO)cc1C)c1ccccc1Cl | -5 | 45 | 11 | -5 | 6 | -4
O=C(NCc1ccccc1)C(=O)NCC1OCCN1S(=O)(=O)c1cccs1 (centres undefined) | 3 | -11 | 7 | 2 | 36* | 0
NNC(=O)c1cccc(COc2ccc3c(c2)CCC3)c1 | 4 | -68 | 0 | . | 4 | 0
CCOC(=O)N1CCC(NC(=O)c2cc(C(=O)NCc3ccc(F)cc3)ccc2CO)CC1 | 2 | 1 | 8 | 10 | 11 | -2
COc1ccc(NC(=O)c2ccc(COCC(F)(F)C(F)F)cc2)cc1OC | -2 | -1 | -2 | -11 | 13 | 1
COc1ccc(C(=O)C[n+]2cc(-c3ccc(OC)cc3)n3c2CCCC3)cc1 | 1 | 4 | -1 | 5 | . | .
Cc1cc2c(OCC(O)CN3CCCC3)cccc2[nH]1 (centres undefined) | -18 | 110* | 100* | -10 | . | .
N/C(=N\OC(=O)CCCN1C(=O)c2ccccc2C1=O)c1ccc(Cl)cc1 | 2 | 2 | 27 | -8 | 41* | 0
Cc1ccc(/C=N\NC(=O)c2cc(OCC(F)(F)F)ccc2OCC(F)(F)F)cc1 | 6 | -32 | -17 | 1 | 6 | 5
Cc1ccc(C)c(CSc2nnc(-c3cccs3)n2Cc2ccco2)c1 | 53* | 3 | -4 | 1 | 4 | 24*
COc1cccc(C2=NOC(C(=O)NC(C)C)C2)c1 (centres undefined) | -3 | 24 | -14 | -4 | 57* | 1
CCCC(NCC(O)COc1ccc(-c2ccccc2)cc1)c1ccccc1 (centres undefined) | 2 | -19 | -18 | -6 | . | .
O=C(/C(C=Nc1ccc(F)cc1)=C(/O)c1ccco1)C(F)(F)F | -4 | 7 | -1 | -7 | 12 | 1
Cc1ccc(S(=O)(=O)c2cc3ccccc3oc2=Nc2ccc3c(c2)OCO3)cc1 | 2 | -2 | 3 | -7 | 25* | 2
COc1ccc(C(=O)C[n+]2ccc3c(c2)nc(-c2cc(OC)c(OC)cc2OC)n3C)cc1 | -3 | -9 | -17 | -15 | 15 | 1
CCOC(=O)c1ccc(NC(=O)Cn2ncc(Cl)c(Cl)c2=O)cc1 | -9 | 59* | 18 | -5 | 0 | 1
CCN(CC)CCNC(=O)C(=O)NCC1OCCN1C(=O)c1ccc2c(c1)OCO2 (centres undefined) | 7 | 7 | 6 | 1 | 5 | 1
CCCc1oc(C(=O)O)cc1CN1CCOCC1 | 1 | -18 | 19 | -1 | 34* | -3
COc1ccc(N2C(=S)NC3c4cc(Cl)ccc4OC2(C)C3C(=O)N(C)C)cc1 (centres undefined) | -6 | 32 | 19 | . | . | .
CNC(=S)N(Cc1cc2cc(OC)c(OC)cc2[nH]c1=O)C1CCCC1 | -2 | 10 | 17 | 3 | . | .
CCN1C(=O)CSc2ccc(C(=O)NCc3ccc(OC)cc3)cc21 | 8 | 13 | -12 | . | 36* | 3
O=C(CSc1nc2ccccc2o1)Nc1ccccc1N1CCOCC1 | -4 | 7 | 10 | -9 | 48* | -1
O=C(Oc1ccc2c(c1)O/C(=C\c1ccncc1)C2=O)c1ccccc1 | -5 | -4 | 13 | -12 | 40* | 2
O=C(Nc1ccc2c(c1)OCO2)C1CC(c2ccc(Cl)cc2)=NO1 (centres undefined) | 5 | 0 | -25 | 6 | 40* | 3
